{"source": "paper PMC6021137", "about": "(Clinical cancer research : an official journal of the …, 2013)", "key": {"CWR22Pc xenograft tumors": {"system": "CWR22Pc xenograft tumors", "assay": "CWR22Pc xenograft tumor growth", "assay_type": "in vivo"}, "[1]": {"system": "Stat5a/b nuclear translocation", "assay": "Nuclear translocation of Stat5a/b, immunofluorescence in PC-3 cells", "assay_type": "cell-based, human", "settings": "200 nM AZD1480 for 2 h, 10 nM hPrl 20 min"}, "[2]": {"system": "clinical prostate cancers ex vivo in organ explant cultures", "assay": "Ex vivo organ explant cultures of clinical PCs", "assay_type": "cell-based, human"}, "CWR22Rv1 cells [3]": {"system": "CWR22Rv1 cells", "assay": "Caspase-3 activation assay", "assay_type": "cell-based, human", "settings": "800 nM, 72 h"}, "PC-3": {"system": "PC-3", "assay": "Cell viability assay", "assay_type": "cell-based", "settings": "Homo sapiens, PC-3, 72 h"}, "[4]": {"system": "CWR22Rv1 tumor xenografts (s.c.)", "assay": "Subcutaneous CWR22Rv1 xenograft tumor growth", "assay_type": "in vivo, SCID mice", "settings": "for suppression of s.c. tumor growth at end of treatment: oral gavage"}, "Stat5a [5]": {"target": "T1, Stat5a (Homo sapiens, UniProt O60674)", "T1 sequence (O60674 whole entry)": "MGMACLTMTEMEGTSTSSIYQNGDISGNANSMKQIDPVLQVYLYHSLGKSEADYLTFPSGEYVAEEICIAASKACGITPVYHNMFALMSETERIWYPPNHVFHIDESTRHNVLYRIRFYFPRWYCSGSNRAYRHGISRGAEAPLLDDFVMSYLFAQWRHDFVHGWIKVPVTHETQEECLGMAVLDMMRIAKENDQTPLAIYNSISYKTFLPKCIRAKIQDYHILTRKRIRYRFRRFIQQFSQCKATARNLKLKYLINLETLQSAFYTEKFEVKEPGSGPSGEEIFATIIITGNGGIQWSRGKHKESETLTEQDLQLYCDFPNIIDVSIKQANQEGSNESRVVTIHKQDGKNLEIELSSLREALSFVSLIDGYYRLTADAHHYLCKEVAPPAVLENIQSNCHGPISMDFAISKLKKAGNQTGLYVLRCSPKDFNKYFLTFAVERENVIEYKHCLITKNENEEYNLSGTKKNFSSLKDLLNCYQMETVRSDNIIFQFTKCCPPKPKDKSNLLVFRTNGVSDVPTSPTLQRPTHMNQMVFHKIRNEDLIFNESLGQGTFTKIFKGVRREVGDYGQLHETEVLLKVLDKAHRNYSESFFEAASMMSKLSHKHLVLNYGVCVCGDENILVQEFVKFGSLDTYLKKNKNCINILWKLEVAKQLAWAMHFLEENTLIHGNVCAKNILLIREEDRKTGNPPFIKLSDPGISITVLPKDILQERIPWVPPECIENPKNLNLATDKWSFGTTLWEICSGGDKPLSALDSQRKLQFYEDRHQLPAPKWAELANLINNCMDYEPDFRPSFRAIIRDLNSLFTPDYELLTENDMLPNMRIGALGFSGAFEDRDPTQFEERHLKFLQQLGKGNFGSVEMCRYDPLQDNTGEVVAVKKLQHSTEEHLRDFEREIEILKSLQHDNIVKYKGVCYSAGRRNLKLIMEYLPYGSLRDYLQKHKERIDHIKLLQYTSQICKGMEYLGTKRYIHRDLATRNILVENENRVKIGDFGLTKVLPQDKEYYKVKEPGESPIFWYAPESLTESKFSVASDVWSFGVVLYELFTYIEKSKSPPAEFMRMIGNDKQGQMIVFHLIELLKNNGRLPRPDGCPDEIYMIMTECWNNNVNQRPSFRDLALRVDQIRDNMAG", "assay": "Stat5a phosphorylation, immunoprecipitation/immunoblotting, CWR22Pc cells", "assay_type": "cell-based", "settings": "read-out: IC50, inhibition of constitutive activation of Stat5a; exponentially growing CWR22Pc cells"}, "CWR22Pc cells [6]": {"system": "CWR22Pc cells", "assay": "Caspase-3 activation assay", "assay_type": "cell-based, human", "settings": "800 nM, 48 h"}, "Stat5a/b dimerization": {"system": "Stat5a/b dimerization", "assay": "Stat5a/b dimerization by co-immunoprecipitation in PC-3 cells", "assay_type": "cell-based, human", "settings": "2 h pre-treatment, 10 nM hPrl"}, "DU145": {"system": "DU145", "assay": "Cell viability assay", "assay_type": "cell-based", "settings": "Homo sapiens, DU-145, 72 h"}, "CWR22Rv1 cells [7]": {"system": "CWR22Rv1 cells", "assay": "Cell viability assay", "assay_type": "cell-based", "settings": "Homo sapiens, CWR22Rv1, 72 h, read-out: GI50 (number of viable cells decreased by 50%)"}, "Stat5a [8]": {"target": "T1, Stat5a", "assay": "Stat5a phosphorylation, immunoprecipitation/immunoblotting, CWR22Rv1 cells", "assay_type": "cell-based", "settings": "read-out: IC50, inhibition of constitutive activation of Stat5a; exponentially growing CWR22Rv1 cells"}, "[9]": {"system": "CWR22Rv1 tumor xenografts (orthotopic)", "assay": "Orthotopic CWR22Rv1 xenograft tumor growth", "assay_type": "in vivo, SCID mice", "settings": "oral gavage", "procedure,_shortened": "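Luciferase-tagged CWR22Rv1 cells were implanted orthotopically into the prostates of male CB-17 SCID mice. Mice received test compound at 10 or 30 mg/kg, or vehicle (0.1% Tween 80/0.5% methylcellulose), daily by oral gavage. […]. Growth suppression was assessed at end of treatment versus vehicle.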"}, "CWR22Pc cells [10]": {"system": "CWR22Pc cells", "assay": "Cell cycle analysis", "assay_type": "cell-based, human", "settings": "CWR22Pc, 24, 48 and 72 h"}, "CWR22Pc cells [11]": {"system": "CWR22Pc cells", "assay": "Cell viability assay", "assay_type": "cell-based", "settings": "Homo sapiens, 72 h, read-out: GI50 (number of viable cells decreased by 50%)"}, "[12]": {"system": "normal prostate epithelial cells (RC165N)", "assay": "Cell viability assay", "assay_type": "cell-based", "settings": "Homo sapiens, 72 h"}, "Stat5b [13]": {"target": "T2, Stat5b (Homo sapiens, UniProt O60674)", "T2 sequence (O60674 whole entry)": "as above", "assay": "Stat5b phosphorylation, immunoprecipitation/immunoblotting, CWR22Pc cells", "assay_type": "cell-based"}, "Stat5b [14]": {"target": "T2, Stat5b", "assay": "Stat5b phosphorylation, immunoprecipitation/immunoblotting, CWR22Rv1 cells", "assay_type": "cell-based"}, "[15]": {"settings": "tumors harvested at end of treatment"}}, "note": "Several values for one entry are separate records, joined by “and”; a condition that tells them apart may be missing. Identical values can stand only once."}
{"smiles": "CC(=O)O[C@@]12CO[C@@H]1C[C@H](O)[C@@]1(C)C(=O)[C@H](O)C3=C(C)[C@@H](OC(=O)[C@H](O)[C@@H](NC(=O)OC(C)(C)C)c4ccccc4)C[C@@](O)([C@@H](OC(=O)c4ccccc4)[C@H]21)C3(C)C", "note": "[docetaxel, reference compound]", "values": [{"measurement": "nuclear Stat5a/b levels in CWR22Pc tumors (IHC)", "setting": "CWR22Pc xenograft tumors; [15]", "result": "no effect"}]}
{"smiles": "Cc1cc(Nc2nc(N[C@@H](C)c3ncc(F)cn3)ncc2Cl)n[nH]1", "note": "[AZD1480, 5-Chloro-N(2)-[(1S)-1-(5-fluoropyrimidin-2-yl)ethyl]-N(4)-(5-methyl-1H-pyrazol-3-yl)pyrimidine-2,4-diamine]", "values": [{"measurement": "ligand-induced nuclear translocation of Stat5a/b", "setting": "[1]", "result": "no ligand-induced nuclear immunostaining of Stat5a/b"}, {"measurement": "nuclear Stat5a/b levels in explants", "setting": "[2]; 9 responsive PCs, both AZD1480 treatment groups", "result": "significantly decreased"}, {"measurement": "clinical PCs not responding (non-responders)", "setting": "[2]; 7 days culture", "result": "3 of the 12 and 3"}, {"measurement": "clinical PCs responding by loss of viable epithelium (responders)", "setting": "[2]; 7 days culture", "result": "Nine of 12"}, {"measurement": "concentration from which extensive loss of viable epithelium starts", "setting": "[2]; responders, 7 days culture", "result": 25, "unit": "µM"}, {"measurement": "increase in caspase-3 activation", "setting": "CWR22Rv1 cells [3]", "result": 200, "unit": "%"}, {"measurement": "GI50", "setting": "PC-3", "result": 1760, "unit": "nM"}, {"measurement": "suppression of s.c. tumor growth at end of treatment", "setting": "[4]; 10 mg/kg daily", "result": 52, "unit": "%"}, {"measurement": "suppression of s.c. tumor growth at end of treatment", "setting": "[4]; 30 mg/kg daily", "result": 72, "unit": "%"}, {"measurement": "Stat5a/b phosphorylation in s.c. xenograft tumor lysates", "setting": "[4]; 2 h following 30 mg/kg", "result": "significant inhibition of Stat5a/b phosphorylation"}, {"measurement": "decrease in nuclear Stat5a/b in tumor tissues relative to control (IHC)", "setting": "[4]; tumors harvested after 11 days of drug treatment", "result": 70, "unit": "%"}, {"measurement": "IC50", "setting": "Stat5a [5]", "result": 7, "unit": "nM"}, {"measurement": "increase in caspase-3 activation", "setting": "CWR22Pc cells [6]", "result": 150, "unit": "%"}, {"measurement": "hPrl-induced Stat5a/b dimerization", "setting": "Stat5a/b dimerization", "result": "potently inhibited"}, {"measurement": "GI50", "setting": "DU145", "result": 3520, "unit": "nM"}, {"measurement": "GI50", "setting": "CWR22Rv1 cells [7]", "result": 438, "unit": "nM"}, {"measurement": "IC50", "setting": "Stat5a [8]", "result": 16, "unit": "nM"}, {"measurement": "suppression of orthotopic tumor growth", "setting": "[9]; 10 mg/kg daily", "result": 6, "unit": "%"}, {"measurement": "suppression of orthotopic tumor growth", "setting": "[9]; 30 mg/kg daily", "result": 54, "unit": "%"}, {"measurement": "cell cycle distribution: G1, G2-M and dead cells (sub G1)", "setting": "CWR22Pc cells [10]", "result": "fraction of dead cells (sub G1) was increased at all time points"}, {"measurement": "GI50", "setting": "CWR22Pc cells [11]", "result": 482, "unit": "nM"}, {"measurement": "inhibition of primary CWR22Pc tumor growth (TW 1)", "setting": "CWR22Pc xenograft tumors; 30 mg/kg daily oral, 21 days from day 12", "result": 73, "unit": "%"}, {"measurement": "emergence of CR CWR22Pc tumors (TW 2)", "setting": "CWR22Pc xenograft tumors; 30 mg/kg daily oral, from day 13 after androgen deprivation", "result": "significantly blocked"}, {"measurement": "growth of established CR CWR22Pc tumors (TW 3)", "setting": "CWR22Pc xenograft tumors; 30 mg/kg daily oral, from day 23 after androgen deprivation", "result": "significantly blocked"}, {"measurement": "overall survival of tumor-bearing mice", "setting": "CWR22Pc xenograft tumors; TWs 2 and 3, vs docetaxel-treated mice", "result": "better overall survival"}, {"measurement": "levels of full-length AR, AR splice variants and tissue PSA in tumor lysates", "setting": "CWR22Pc xenograft tumors; immunoblotting, TWs 1, 2 and 3", "result": "did not affect"}, {"measurement": "nuclear Stat5a/b levels in CWR22Pc tumors (IHC)", "setting": "CWR22Pc xenograft tumors; [15]", "result": "decreased nuclear Stat5a/b levels in all TWs significantly"}, {"measurement": "fraction of viable tumor cells in CWR22Pc tumors", "setting": "CWR22Pc xenograft tumors; tumors harvested at end of treatment, all TWs", "result": "reduced the fraction of viable tumor cells in all TWs"}, {"measurement": "GI50", "setting": "[12]", "result": 2080, "unit": "nM"}, {"measurement": "IC50", "setting": "Stat5b [13]; read-out: IC50 for Prl-induced Stat5b phosphorylation, serum-starved CWR22Pc cells, 10 nM hPrl", "result": 70, "unit": "nM"}, {"measurement": "IC50", "setting": "Stat5b [13]; read-out: IC50 for Stat5b phosphorylation (constitutive), exponentially growing CWR22Pc cells", "result": 65, "unit": "nM"}, {"measurement": "IC50", "setting": "Stat5b [14]; read-out: IC50 for Prl-induced Stat5b phosphorylation, serum-starved CWR22Rv1 cells, 10 nM hPrl", "result": 48, "unit": "nM"}, {"measurement": "IC50", "setting": "Stat5b [14]; read-out: IC50 for Stat5b phosphorylation (constitutive), exponentially growing CWR22Rv1 cells", "result": 65, "unit": "nM"}]}
{"smiles": "CC(O)(CS(=O)(=O)c1ccc(F)cc1)C(=O)Nc1ccc(C#N)c(C(F)(F)F)c1", "note": "(stereo not drawn) [bicalutamide, reference compound]", "values": [{"measurement": "suppression of primary CWR22Pc tumor growth (TW 1)", "setting": "CWR22Pc xenograft tumors; 50 mg/kg daily oral, 21 days from day 12", "result": 30, "unit": "%"}, {"measurement": "nuclear Stat5a/b levels in CWR22Pc tumors (IHC)", "setting": "CWR22Pc xenograft tumors; [15]", "result": "no effect"}]}
